According to ChEMBL document CHEMBL1154674, “Synthesis and evaluation of three 18F-labeled aminophenylbenzothiazoles as amyloid imaging agents” (J Med Chem, 2009):

Columns and labels:
Assay type in all cases: ADME, organism-based, Macaca mulatta
[1] = Drug level in normal rhesus monkey cerebellum assessed as standard uptake value at 81.2 MBq, iv after 165 mins by microPET; conditions: in vivo, 2.75 h
How it was run: (§1)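 One normal rhesus monkey, each tracer given iv via the vena saphena (81.2, 96.3 or 109.4 MBq), with 1 day between tracer injections. Dynamic brain μPET over 180 min used frames of 5 × 60 s, 5 × 120 s, 9 × 300 s and 12 × 600 s. Images were reconstructed by filtered back projection with a RAMP filter. Regional time-activity curves were expressed as SUV.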

[2] = Drug level in normal rhesus monkey frontal cortex assessed as standard uptake value at 81.2 MBq, iv after 1.5 mins by microPET; conditions: in vivo, 0.025 h
How it was run: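 Single normal rhesus monkey; each tracer given iv via the vena saphena, with 1 day between tracer injections. Dynamic μPET ran 180 min (5×60 s, 5×120 s, 9×300 s, 12×600 s). Images were reconstructed by filtered back projection with a RAMP filter. Regional time-activity curves were expressed as SUV.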

[3] = Drug level in normal rhesus monkey frontal cortex assessed as standard uptake value at 81.2 MBq, iv after 3.5 mins by microPET; conditions: in vivo
[4] = Drug level in normal rhesus monkey pons assessed as standard uptake value at 81.2 MBq, iv after 22.5 mins by microPET; conditions: in vivo, 0.375 h
[5] = Drug level in normal rhesus monkey pons assessed as standard uptake value at 81.2 MBq, iv after 8 mins by microPET; conditions: in vivo
[6] = Drug level in normal rhesus monkey frontal cortex assessed as standard uptake value at 81.2 MBq, iv after 14 mins by microPET; conditions: in vivo
[7] = Drug level in normal rhesus monkey parietal cortex assessed as standard uptake value at 81.2 MBq, iv after 27.5 mins by microPET; conditions: in vivo
[8] = Drug level in normal rhesus monkey frontal cortex assessed as standard uptake value at 81.2 MBq, iv after 95 mins by microPET; conditions: in vivo
[9] = Drug level in normal rhesus monkey pons assessed as standard uptake value at 81.2 MBq, iv after 4.5 mins by microPET; conditions: in vivo, 0.075 h
[10] = Drug level in normal rhesus monkey cerebellum assessed as standard uptake value at 81.2 MBq, iv after 57.5 mins by microPET; conditions: in vivo; how it was run: as §1
[11] = Drug level in normal rhesus monkey frontal cortex assessed as standard uptake value at 81.2 MBq, iv after 42.5 mins by microPET; conditions: in vivo
[12] = Drug level in normal rhesus monkey parietal cortex assessed as standard uptake value at 81.2 MBq, iv after 52.5 mins by microPET; conditions: in vivo, 0.875 h
[13] = Drug level in normal rhesus monkey pons assessed as standard uptake value at 81.2 MBq, iv after 1.5 mins by microPET; conditions: in vivo, 0.025 h
[14] = Drug level in normal rhesus monkey frontal cortex assessed as standard uptake value at 81.2 MBq, iv after 27.5 mins by microPET; conditions: in vivo
[15] = Drug level in normal rhesus monkey thalamus assessed as standard uptake value at 81.2 MBq, iv after 37.5 mins by microPET; conditions: in vivo, 0.625 h
[16] = Drug level in normal rhesus monkey thalamus assessed as standard uptake value at 96.3 MBq, iv after 1.5 mins by microPET; conditions: in vivo, 0.025 h
[17] = Drug level in normal rhesus monkey pons assessed as standard uptake value at 96.3 MBq, iv after 47.5 mins by microPET; conditions: in vivo
[18] = Drug level in normal rhesus monkey pons assessed as standard uptake value at 96.3 MBq, iv after 27.5 mins by microPET; conditions: in vivo
[19] = Drug level in normal rhesus monkey pons assessed as standard uptake value at 109.4 MBq, iv after 63 mins by microPET; conditions: in vivo, 1.05 h
[20] = Drug level in normal rhesus monkey white matter assessed as standard uptake value at 109.4 MBq, iv after 12.5 mins by microPET; conditions: in vivo
[21] = Drug level in normal rhesus monkey thalamus assessed as standard uptake value at 109.4 MBq, iv after 123 mins by microPET; conditions: in vivo, 2.05 h
[22] = Drug level in normal rhesus monkey parietal cortex assessed as standard uptake value at 109.4 MBq, iv after 0.375 mins by microPET; conditions: in vivo, 22 s
[23] = Drug level in normal rhesus monkey frontal cortex assessed as standard uptake value at 109.4 MBq, iv after 0.625 mins by microPET; conditions: in vivo, 38 s
[24] = Drug level in normal rhesus monkey cerebellum assessed as standard uptake value at 109.4 MBq, iv after 22.5 mins by microPET; conditions: in vivo, 0.375 h
How it was run: (§2)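 One normal rhesus monkey received each tracer via the vena saphena, with 1 day between injections. Dynamic μPET ran 180 min for 18F tracers (5×60 s, 5×120 s, 9×300 s, 12×600 s) and 90 min for the 11C tracer (5×60 s, 5×120 s, 9×300 s, 3×600 s). Filtered back-projection reconstruction (RAMP filter) was used. Time-activity curves were drawn to give regional SUV.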

[25] = Drug level in normal rhesus monkey cerebellum assessed as standard uptake value at 109.4 MBq, iv after 75 mins by microPET; conditions: in vivo, 1.25 h; how it was run: as §2
[26] = Drug level in normal rhesus monkey white matter assessed as standard uptake value at 152.9 MBq, iv after 57.5 mins by microPET; conditions: in vivo
[27] = Drug level in normal rhesus monkey white matter assessed as standard uptake value at 152.9 MBq, iv after 2.5 mins by microPET; conditions: in vivo
[28] = Drug level in normal rhesus monkey thalamus assessed as standard uptake value at 152.9 MBq, iv after 47.5 mins by microPET; conditions: in vivo
[29] = Drug level in normal rhesus monkey cerebellum assessed as standard uptake value at 152.9 MBq, iv after 85 mins by microPET; conditions: in vivo
How it was run: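 One normal rhesus monkey, tracer given iv via the vena saphena (152.9 MBq), with at least 1 day between tracer injections. Dynamic brain μPET over 90 min used frames of 5 × 60 s, 5 × 120 s, 9 × 300 s and 3 × 600 s. Images were reconstructed by filtered back projection with a RAMP filter. Regional time-activity curves were expressed as SUV.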

[30] = Drug level in normal rhesus monkey white matter assessed as standard uptake value at 152.9 MBq, iv after 0.5 mins by microPET; conditions: in vivo
[31] = Drug level in normal rhesus monkey parietal cortex assessed as standard uptake value at 152.9 MBq, iv after 32.5 mins by microPET; conditions: in vivo
[32] = Drug level in normal rhesus monkey white matter assessed as standard uptake value at 152.9 MBq, iv after 1.5 mins by microPET; conditions: in vivo, 0.025 h
[33] = Drug level in normal rhesus monkey frontal cortex assessed as standard uptake value at 152.9 MBq, iv after 8 mins by microPET; conditions: in vivo
How it was run: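 Single normal rhesus monkey; tracer given iv via the vena saphena, 1 day apart from the other tracer injections. Dynamic μPET ran 90 min (5×60 s, 5×120 s, 9×300 s, 3×600 s). Images were reconstructed by filtered back projection with a RAMP filter. Regional time-activity curves were expressed as SUV.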

## CNc1ccc2nc(-c3ccc([18F])cc3)sc2c1
[1]
  SUV: 1.585
[2]
  SUV: 3.245
[3]
  SUV: 5.355
[4]
  SUV: 5.688
[5]
  SUV: 5.089
[6]
  SUV: 6.096
[7]
  SUV: 4.303
[8]
  SUV: 4.745
[9]
  SUV: 5.172
[10]
  SUV: 2.522
[11]
  SUV: 5.476
[12]
  SUV: 3.552
[13]
  SUV: 2.731
[14]
  SUV: 5.784
[15]
  SUV: 5.69

## CN(C)c1ccc2nc(-c3ccc([18F])cc3)sc2c1
[16]
  SUV: 1.55
[17]
  SUV: 1.84
[18]
  SUV: 1.61

## Nc1ccc2nc(-c3ccc([18F])cc3)sc2c1
[19]
  SUV: 4.75
[20]
  SUV: 3.01
[21]
  SUV: 4.63
[22]
  SUV: 0.34
[23]
  SUV: 1.15
[24]
  SUV: 4.4
[25]
  SUV: 2.92

## [11CH3]Nc1ccc(-c2nc3ccc(O)cc3s2)cc1 [PITTSBURGH COMPOUND B]
[26]
  SUV: 0.957
[27]
  SUV: 0.752
[28]
  SUV: 1.161
[29]
  SUV: 0.685
[30]
  SUV: 0.038
[31]
  SUV: 1.081
[32]
  SUV: 0.292
[33]
  SUV: 2.29
